Legend:
[1] = molecular target: Estrogen receptor beta (Homo sapiens) (UniProt Q92731); assay: Agonist activity at ERbeta expressed in HEK293 cells at 10 uM after 24 hrs by luciferase reporter gene assay relative to 3,17-beta-estradiol; assay type: functional, cell-based
Procedure, shortened: (§1)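 HEK293 cells (no endogenous ER) in phenol-free DMEM with 5% delipidated FBS were transfected for 4 h with 5 ng ERα or ERβ expression vector, 75 ng pERE2TATA-LUC reporter and 20 ng pCMVβ. Cells then received 10 μM compound, 10 nM E2 or vehicle (0.1% v/v) for 24 h. Luciferase was normalized to β-galactosidase and expressed as 100% × (test − vehicle)/(E2 − vehicle). Values are means of at least three independent transfections.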

[2] = molecular target: T1, Estrogen receptor (Homo sapiens) (UniProt P03372); assay: Agonist activity at ERalpha expressed in HEK293 cells at 10 uM after 24 hrs by luciferase reporter gene assay relative to 3,17-beta-estradiol; assay type: functional, cell-based; procedure, shortened: as §1
T1 sequence (whole entry): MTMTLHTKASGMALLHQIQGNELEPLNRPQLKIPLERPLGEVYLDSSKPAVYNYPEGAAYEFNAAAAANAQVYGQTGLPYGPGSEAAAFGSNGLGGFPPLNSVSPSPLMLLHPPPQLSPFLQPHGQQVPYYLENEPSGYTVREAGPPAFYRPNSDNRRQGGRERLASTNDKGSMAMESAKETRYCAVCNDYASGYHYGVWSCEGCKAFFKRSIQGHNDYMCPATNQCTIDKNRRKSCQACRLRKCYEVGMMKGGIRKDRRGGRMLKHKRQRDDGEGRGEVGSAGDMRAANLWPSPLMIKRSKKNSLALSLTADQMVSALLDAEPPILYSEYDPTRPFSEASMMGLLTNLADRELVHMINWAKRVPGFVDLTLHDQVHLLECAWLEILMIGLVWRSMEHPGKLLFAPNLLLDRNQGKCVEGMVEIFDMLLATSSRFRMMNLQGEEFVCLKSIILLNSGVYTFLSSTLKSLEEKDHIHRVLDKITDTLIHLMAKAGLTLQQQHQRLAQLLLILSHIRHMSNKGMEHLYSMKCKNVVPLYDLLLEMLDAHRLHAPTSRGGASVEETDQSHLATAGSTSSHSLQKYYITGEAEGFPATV

Homo sapiens = species: Homo sapiens; assay: Selectivity ratio of relative binding affinity for human ERalpha to relative binding affinity for human ERbeta
Procedure, shortened: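 COS-1 cells in DMEM with 10% delipidated FBS were transfected for 24 h with human ERα or ERβ vector (pSG5-hERα/β). Cells were washed, lysed in 0.5 M NaOH at 56 °C for 15 min and counted by scintillation, with nonspecific binding subtracted.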

Chain of Estrogen receptor beta (Homo sapiens) (Q92731 whole entry): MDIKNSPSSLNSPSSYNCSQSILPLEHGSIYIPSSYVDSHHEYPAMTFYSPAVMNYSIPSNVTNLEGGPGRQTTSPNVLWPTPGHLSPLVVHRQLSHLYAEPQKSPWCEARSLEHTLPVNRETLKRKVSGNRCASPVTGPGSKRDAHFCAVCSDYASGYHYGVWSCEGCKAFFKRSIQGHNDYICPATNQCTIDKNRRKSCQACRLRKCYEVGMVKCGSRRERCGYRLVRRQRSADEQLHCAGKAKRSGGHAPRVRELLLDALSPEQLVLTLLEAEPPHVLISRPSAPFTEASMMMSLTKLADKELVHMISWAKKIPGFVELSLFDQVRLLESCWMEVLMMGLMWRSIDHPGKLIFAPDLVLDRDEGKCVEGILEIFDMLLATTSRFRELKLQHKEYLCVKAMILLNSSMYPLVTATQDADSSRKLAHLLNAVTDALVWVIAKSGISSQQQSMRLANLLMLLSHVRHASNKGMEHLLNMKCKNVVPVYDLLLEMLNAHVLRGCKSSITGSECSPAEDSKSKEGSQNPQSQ

Row | SMILES | Activity [1] [%] | Activity [2] [%] | Ratio (Homo sapiens)
1 | O=C(CCCc1ccc(O)c(O)c1)CC(O)Cc1ccccc1 (racemic) | -0.8 | -0.5 | –
2 | CC(O)(CC(=O)CCc1ccccc1)c1ccccc1 (racemic) | 38.4 | 52.1 | –
3 | O=C(CCCc1ccc(O)cc1)CC(O)Cc1ccc(O)cc1 (stereo in doubt; 32b) | -1.6 | 2.8 | –
4 | O=C(CCc1cccc(O)c1)CC(O)CCc1ccccc1 (racemic) | 48.1 | 87.3 | 106
5 | c1ccc(CCC2=NOC(c3ccccc3)C2)cc1 (single isomer, unassigned) | 8.1 | 11.2 | –
6 | O=C(CCc1ccccc1)CC(O)c1ccccc1 (single isomer, unassigned) | 2.8 | 25.3 | –
7 | O=C(CCc1ccccc1O)CC(O)Cc1ccccc1 (racemic) | 5.1 | 45.2 | –
8 | O=C(CCCc1ccc(O)c(O)c1)CC(O)Cc1ccc(O)cc1 (racemic) | -0.6 | 0.5 | –
9 | c1ccc(CCC2=NOC(CCc3ccccc3)C2)cc1 (stereo not given) | -0.4 | 43.9 | –
10 | CC(O)(CC(=O)CCCc1ccccc1)c1ccccc1 (racemic) | 15.1 | 83.3 | 2
11 | CC1(c2ccccc2)CC(CCc2ccccc2O)=NO1 (single isomer, unassigned; 37a) | -0.4 | 11.8 | –
12 | CC1(c2ccccc2)CC(CCCc2ccc(O)cc2)=NO1 (single isomer, unassigned; 46a) | -0.9 | 14.4 | 13
13 | O=C(CCCc1ccccc1)CC(O)c1ccccc1 (stereo in doubt; 48a) | – | – | 0.7
14 | O=C(CCc1ccccc1O)CC(O)CCc1ccccc1 (racemic) | 1.1 | 4 | –
15 | Oc1cccc(CCC2=NOC(CCc3ccccc3)C2)c1 (single isomer, unassigned) | 3.6 | 3 | –
16 | O=C(CCCc1ccc(O)cc1)CC(O)Cc1ccc(O)cc1 (stereo in doubt; form 2) | 1.8 | 15.4 | –
17 | c1ccc(CCCC2=NOC(Cc3ccccc3)C2)cc1 (stereo not given) | 5.1 | 28.1 | –
18 | O=C(CCCc1ccc(O)cc1)CC(O)c1cccc(O)c1 (single isomer, unassigned) | 43.5 | 49.3 | –
19 | c1ccc(CCCC2=NOC(c3ccccc3)C2)cc1 (stereo in doubt; 43a) | -3.1 | – | –
20 | CC1(c2ccccc2)CC(CCc2ccccc2)=NO1 (single isomer, unassigned; 36b) | -7.3 | 10.9 | –
21 | O=C(CCCc1ccc(O)cc1)CC(O)Cc1ccccc1 (racemic) | 82.3 | 105 | 11

Row | SMILES | Activity [1] [%] | Activity [2] [%] | Ratio (Homo sapiens)
22 | O=C(CCCc1ccccc1)CC(O)c1ccccc1 (single isomer, unassigned) | 28.2 | 59.3 | 5
23 | Oc1cccc(CCC2=NOC(CCc3ccccc3)C2)c1 (stereo in doubt; 17a) | 2.6 | 8.3 | –
24 | O=C(CCCc1ccccc1)CC(O)Cc1ccc(O)cc1 (racemic) | 2.4 | 16 | –
25 | CC(O)(CC(=O)CCc1ccc(O)cc1)c1ccccc1 (racemic) | 116 | 80.3 | –
26 | Oc1ccccc1CCC1=NOC(CCc2ccccc2)C1 (stereo in doubt; 16b) | 2.6 | 21.8 | –
27 | Oc1ccccc1CCC1=NOC(CCc2ccccc2)C1 (single isomer, unassigned) | 4.2 | 4.5 | –
28 | O=C(CCc1ccccc1O)CC(O)Cc1ccc(F)cc1 (racemic) | 11.1 | 21.6 | –
29 | CC1(c2ccccc2)CC(CCCc2ccc(O)cc2)=NO1 (single isomer, unassigned; 46b) | 10.6 | 13.6 | 1
30 | c1ccc(CCCC2=NOC(c3ccccc3)C2)cc1 (stereo in doubt; 43b) | 17.2 | 11.5 | 1
31 | O=C(CCc1ccc(O)cc1)CC(O)Cc1ccc(F)cc1 (racemic) | 21.2 | 28.6 | –
32 | O=C(CCc1ccc(O)cc1)CC(O)CCc1ccccc1 (racemic) | 10.1 | 46.8 | 0.3
33 | Oc1ccccc1CCC1=NOC(Cc2ccccc2)C1 (single isomer, unassigned) | 30.5 | 39.7 | –
34 | O=C(CCc1ccccc1)CC(O)Cc1ccc(O)cc1 (racemic) | 6.1 | 51.4 | –
35 | c1ccc(CCC2=NOC(Cc3ccccc3)C2)cc1 (single isomer, unassigned) | 1.3 | 38.2 | –
36 | CC1(c2ccccc2)CC(CCc2ccc(O)cc2)=NO1 (single isomer, unassigned; 39b) | 37.4 | 18.7 | –
37 | CC1(c2ccccc2)CC(CCc2ccccc2O)=NO1 (single isomer, unassigned; 37b) | 30 | 21.7 | –
38 | CC1(c2ccccc2)CC(CCc2ccc(O)cc2)=NO1 (single isomer, unassigned; 39a) | 18 | 39.7 | –
39 | CC1(c2ccccc2)CC(CCc2ccccc2)=NO1 (single isomer, unassigned; 36a) | -20 | 8.1 | –
40 | CC1(c2ccccc2)CC(CCc2cccc(O)c2)=NO1 (single isomer, unassigned; 38a) | 0.5 | 21.6 | –
41 | CC1(c2ccccc2)CC(CCc2cccc(O)c2)=NO1 (single isomer, unassigned; 38b) | -2.9 | 7.1 | –

Second part, the compound after the results:

Row | Activity [1] [%] | Activity [2] [%] | Ratio (Homo sapiens) | SMILES
42 | -0.9 | 32.9 | – | Oc1ccc(CCCC2=NOC(c3cccc(O)c3)C2)cc1 (single isomer, unassigned)
43 | 0.8 | 15.8 | – | Oc1ccc(CCC2=NOC(CCc3ccccc3)C2)cc1 (stereo in doubt; 18b)
44 | -2.4 | 11.1 | – | Oc1ccccc1CCC1=NOC(Cc2ccc(F)cc2)C1 (stereo not given)
45 | -1.3 | 2.1 | – | Oc1ccc(CCCC2=NOC(Cc3ccccc3)C2)cc1O (single isomer, unassigned; 27b)
46 | 15.4 | 62.8 | – | Oc1ccc(CCC2=NOC(CCc3ccccc3)C2)cc1 (single isomer, unassigned)
47 | 7.2 | 27.6 | – | Oc1ccc(CCCC2=NOC(c3cccc(O)c3)C2)cc1 (stereo in doubt; 47b)
48 | -0.7 | 1.4 | – | Oc1ccc(CC2CC(CCCc3ccc(O)c(O)c3)=NO2)cc1 (single isomer, unassigned; 28b)
49 | 1.3 | 0.3 | – | Oc1ccc(CCCC2=NOC(Cc3ccccc3)C2)cc1O (single isomer, unassigned; 27a)
50 | 19.8 | 75.1 | – | Oc1ccc(CCCC2=NOC(Cc3ccccc3)C2)cc1 (single isomer, unassigned)
51 | 41.5 | 24.3 | 0.5 | Oc1ccc(CCC2=NOC(Cc3ccccc3)C2)cc1 (single isomer, unassigned; 3b)
52 | 7.4 | 28.9 | – | Fc1ccc(CC2CC(CCc3ccccc3)=NO2)cc1 (single isomer, unassigned)
53 | -0.9 | 14.4 | – | Oc1ccc(CCCC2=NOC(Cc3ccc(O)cc3)C2)cc1 (stereo in doubt; 26a)
54 | 4.4 | 5.7 | – | Oc1ccc(CCC2=NOC(Cc3ccc(F)cc3)C2)cc1 (single isomer, unassigned)
55 | 108 | 87.4 | – | O=C(CCCc1ccc(O)cc1)CC(O)Cc1ccc(O)cc1 (stereo in doubt; form 1)
56 | 10.6 | 13.6 | – | Oc1ccc(CCCC2=NOC(Cc3ccc(O)cc3)C2)cc1 (single isomer, unassigned)
57 | 17 | 97.2 | – | Oc1ccc(CC2CC(CCCc3ccccc3)=NO2)cc1 (single isomer, unassigned; 25b)
58 | 4.7 | 67.1 | – | Oc1ccc(CC2CC(CCCc3ccccc3)=NO2)cc1 (single isomer, unassigned; 25a)
59 | – | – | 6 | Oc1ccc(CCC2=NOC(Cc3ccccc3)C2)cc1 (single isomer, unassigned; 3a)
60 | -1.1 | 1.7 | – | Oc1ccc(CC2CC(CCCc3ccc(O)c(O)c3)=NO2)cc1 (single isomer, unassigned; 28a)
61 | 42.4 | 105 | – | Oc1ccc(CC2CC(CCc3ccccc3)=NO2)cc1 (stereo not given)
62 | 78.2 | 154 | – | Oc1ccc(CCCC2=NOC(Cc3ccccc3)C2)cc1 (stereo in doubt; 24a)

Source: ChEMBL document CHEMBL1157808, “Synthesis and biological evaluation of phenolic 4,5-dihydroisoxazoles and 3-hydroxy ketones as estrogen receptor alpha and beta agonists” (Bioorg Med Chem, 2010)
